Experimental data: ChEMBL document CHEMBL4145471, “New 1,5 and 2,5-disubstituted tetrazoles-dependent activity towards surface barrier of Candida albicans” (Eur J Med Chem, 2018)

How the values were obtained:
[1] = tested on: Candida albicans; test: Antifungal activity against Candida albicans ATCC 90028 assessed as inhibition of metabolic activity at 2.5 ug/ml after 48 hrs in presence of 10 ug/ml fluconazol by XTT assay relative to control; format: functional; conditions: values are per cent of control
Summary of the method: (§1)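 C. albicans ATCC 90028 in checkerboard: fluconazole serial dilutions (80-1.25 µg/mL) crossed with tetrazole (80-1.25 µg/mL final), M27-A3 inoculum in RPMI 1640, 35°C for 48 h. Metabolic activity measured by XTT reduction, read at 475 nm (660 nm reference). Activity expressed relative to untreated growth control absorbance.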

[2] = tested on: Candida albicans; test: Antifungal activity against Candida albicans ATCC 90028 assessed as metabolic activity at 80 ug/ml after 48 hrs in presence of 40 ug/ml fluconazol by XTT assay relative to control
[3] = tested on: Candida albicans; test: Synergistic antifungal activity against Candida albicans ATCC 90028 at 2.5 ug/ml after 48 hrs in presence of 40 ug/ml fluconazol by checkerboard assay relative to control; format: functional
Summary of the method: (§2)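 Checkerboard microdilution (M27-A3) on C. albicans ATCC 90028 in RPMI 1640: fluconazole (80-1.25 µg/mL) crossed with tetrazole (80-1.25 µg/mL final), incubated at 35°C for 48 h. Growth by OD405 at 18 and 48 h, endpoint taken as 100% inhibition. FIC index = sum of the two agents' FICs; <1 synergism, >1 antagonism.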

[4] = tested on: Candida albicans; test: Antifungal activity against Candida albicans ATCC 90028 assessed as inhibition of metabolic activity at 10 ug/ml after 48 hrs in presence of 20 ug/ml fluconazol by XTT assay relative to control; format: functional; conditions: values are per cent of control
Summary of the method: (§3)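 Checkerboard against strain ATCC 90028, inoculum per M27-A3: fluconazole 80-1.25 µg/mL on one axis, tetrazole 80-1.25 µg/mL on the other. Plates at 35°C for 48 h, then XTT metabolic reduction read at 475 nm (660 nm reference). Activity is the drop in mean absorbance against untreated growth control. FICs and their summed FIC index are taken at 50% reduction in metabolic activity.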

[5] = tested on: Candida albicans; test: Antifungal activity against Candida albicans ATCC 90028 assessed as inhibition of metabolic activity at 2.5 ug/ml after 48 hrs in presence of 2.5 ug/ml fluconazol by XTT assay relative to control; format: functional; conditions: ATCC 90028, 48 h, values are per cent of control; summary of the method: as §1
[6] = tested on: Candida albicans; test: Antifungal activity against Candida albicans ATCC 90028 assessed as FIC at 80 ug/ml in presence of fluconazol after 48 hrs by checkerboard-based XTT assay; format: functional; summary of the method: as §3
[7] = tested on: Candida albicans; test: Synergistic antifungal activity against Candida albicans ATCC 90028 at 2.5 ug/ml after 48 hrs in presence of 5 ug/ml fluconazol by checkerboard assay relative to control; format: functional; summary of the method: as §2
[8] = tested on: Candida albicans; test: Antifungal activity against Candida albicans ATCC 90028 assessed as inhibition of metabolic activity at 1.25 ug/ml after 48 hrs in presence of 40 ug/ml fluconazol by XTT assay relative to control; format: functional; conditions: values are per cent of control; summary of the method: as §3
[9] = tested on: Candida albicans; test: Antifungal activity against Candida albicans ATCC 90028 at 8 ug/ml after 18 hrs relative to control; format: functional
Summary of the method: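 Planktonic broth microdilution per M27-A3 in MOPS-buffered RPMI 1640 (pH 7.0), final inoculum 1.8×10^3 cells/mL, compounds 0.0313–16 µg/mL from 1600 µg/mL stocks in ethanol or DMSO. Incubated at 35°C without agitation; OD405 read at 18 and 48 h. % inhibition was derived from test, sterility (no inoculum) and solvent growth-control wells. Amphotericin B at 0.5 µg/mL served as the 100% control.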

[10] = tested on: Candida albicans; test: Antifungal activity against Candida albicans ATCC 90028 assessed as metabolic activity at 20 ug/ml after 48 hrs in presence of 80 ug/ml fluconazol by XTT assay relative to control
[11] = tested on: Candida albicans; test: Synergistic antifungal activity against Candida albicans ATCC 90028 at 20 ug/ml after 48 hrs in presence of 20 ug/ml fluconazol by checkerboard assay relative to control; format: functional; conditions: ATCC 90028, 48 h, read-out: GI
Summary of the method: (§4)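 Checkerboard in C. albicans ATCC 90028, inoculum prepared per CLSI M27-A3 in RPMI. Fluconazole serially diluted 80-1.25 µg/mL across the plate against the partner compound at 80-1.25 µg/mL final. Incubated 48 h at 35°C. Metabolic activity read by XTT reduction at 475 nm (660 nm reference), given as % of the untreated growth control.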

[12] = tested on: Candida albicans; test: Antifungal activity against Candida albicans ATCC 90028 assessed as inhibition of metabolic activity at 5 ug/ml after 48 hrs in presence of 1.25 ug/ml fluconazol by XTT assay relative to control; format: functional; conditions: values are per cent of control; summary of the method: as §3
[13] = tested on: Candida albicans; test: Synergistic antifungal activity against Candida albicans ATCC 90028 at 5 ug/ml after 48 hrs in presence of 2.5 ug/ml fluconazol by checkerboard assay relative to control; format: functional; summary of the method: as §2
[14] = tested on: Candida albicans; test: Synergistic antifungal activity against Candida albicans ATCC 90028 at 1.25 ug/ml after 48 hrs in presence of 80 ug/ml fluconazol by checkerboard assay relative to control; format: functional
Summary of the method: (§5)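 Checkerboard per M27-A3 against ATCC 90028: fluconazole at 80–1.25 µg/mL horizontally and partner compound at 80–1.25 µg/mL vertically, 100 µL yeast inoculum per well, 35°C for 48 h. After 48 h, metabolic activity was measured by XTT reduction at 475 nm (660 nm reference) relative to untreated growth control. FIC index is the sum of the FICs; <1 was defined as synergism and >1 as antagonism.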

[15] = tested on: Candida albicans; test: Synergistic antifungal activity against Candida albicans ATCC 90028 at 20 ug/ml after 48 hrs in presence of 2.5 ug/ml fluconazol by checkerboard assay relative to control; format: functional; summary of the method: as §2
[16] = tested on: Candida albicans; test: Synergistic antifungal activity against Candida albicans ATCC 90028 at 40 ug/ml after 48 hrs in presence of 20 ug/ml fluconazol by checkerboard assay relative to control; format: functional; summary of the method: as §4
[17] = tested on: Candida albicans; test: Synergistic antifungal activity against Candida albicans ATCC 90028 at 1.25 ug/ml after 48 hrs in presence of 5 ug/ml fluconazol by checkerboard assay relative to control; format: functional; summary of the method: as §5
[18] = tested on: Candida albicans; test: Synergistic antifungal activity against Candida albicans ATCC 90028 at 2.5 ug/ml after 48 hrs in presence of 2.5 ug/ml fluconazol by checkerboard assay relative to control; format: functional; conditions: ATCC 90028, 48 h, read-out: GI; summary of the method: as §2
[19] = tested on: Candida albicans; test: Synergistic antifungal activity against Candida albicans ATCC 90028 at 5 ug/ml after 48 hrs in presence of 5 ug/ml fluconazol by checkerboard assay relative to control; format: functional; conditions: ATCC 90028, 48 h, read-out: GI; summary of the method: as §4
[20] = tested on: Candida albicans; test: Antifungal activity against Candida albicans ATCC 90028 assessed as metabolic activity at 10 ug/ml after 48 hrs in presence of 40 ug/ml fluconazol by XTT assay relative to control
[21] = tested on: Candida albicans; test: Antifungal activity against Candida albicans ATCC 90028 assessed as metabolic activity at 80 ug/ml after 48 hrs in presence of 2.5 ug/ml fluconazol by XTT assay relative to control

| SMILES | residual activity [1] [%] | Metabolic activity [2] [%] | growth inhibition (GI) [3] [%] | residual activity [4] [%] | residual activity at 2.5 µg/mL [5] [%] | FIC [6] | growth inhibition (GI) [7] [%] | residual activity [8] [%] | Activity [9] [%] | Metabolic activity [10] [%] | inhibition of growth at 20 µg/mL [11] [%] | residual activity [12] [%] | growth inhibition (GI) [13] [%] | growth inhibition (GI) [14] [%] | growth inhibition (GI) [15] [%] | growth inhibition (GI) [16] [%] | growth inhibition (GI) [17] [%] | inhibition of growth at 2.5 µg/mL [18] [%] | inhibition of growth at 5 µg/mL [19] [%] | Metabolic activity [20] [%] | also measured |
| --- | --- | --- | --- | --- | --- | --- | --- | --- | --- | --- | --- | --- | --- | --- | --- | --- | --- | --- | --- | --- | --- |
| ClCCCn1nnnc1-c1ccccc1Cl | 64.55 | 89.73 | 99.32 | 87.4 | 75.8 | >5 | 98.94 | 81.57 | 99.44 | 81.77 | 99.7 | 79.99 | 99.14 | 99.49 | 99.25 | 99.53 | 98.74 | 99.4 | 98.8 | 100 | Metabolic activity [21]: 59.43% |
| Cc1ccc(-c2nnn(CCCN3CCOCC3)n2)cc1 | 85.87 | 100 | 98.91 | 93.01 | 100 | >1.25 | 98.33 | 100 | 99.97 | 69.42 | 99.1 | 100 | 98.9 | 99.54 | 99.31 | 99.55 | 99.86 | 98.5 | 98.7 | 100 | Metabolic activity [21]: 78.22% |
| CCOC(=O)CCn1nnc(-c2ccccc2)n1 | 71.01 | 97.37 | 99.46 | 70.81 | 82.6 | >5 | 99.08 | 86.85 | 99.01 | 94.76 | 99.5 | 88.02 | 99.77 | 99.51 | 99.63 | 99.54 | 98.99 | 99.8 | 99.1 | 94.14 | Metabolic activity [21]: 64.31% |
